This is an account of results in ChEMBL document CHEMBL5325493, “Discovery of AD258 as a Sigma Receptor Ligand with Potent Antiallodynic Activity” (J Med Chem, 2023).

In general, Ki refers to a measure of affinity in units of concentration, obtained from inhibition or displacement. Low values mean tighter binding, high ones weaker binding. As a reminder, the inhibition is the drop in the measured response relative to a control, in per cent. The low end stands for little suppression, the high end for strong suppression.

Calls of active or inactive are those of the source. No cut-off for these calls is given here.

Data set [1] has as its target Sigma non-opioid intracellular receptor 1 (Homo sapiens, UniProt Q99720). The data set is described as follows: Binding affinity to S1R (unknown origin). The method, boiled down:
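Rat liver homogenates from male Sprague Dawley rats in 50 mM Tris pH 8. […] Incubated 120 min at 37 °C, then filtration and scintillation counting. Ki is the mean ± SD of at least two experiments in duplicate.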

Data set [2] concerns the target Sigma intracellular receptor 2 (Homo sapiens, UniProt Q5BJF2). Briefly: Binding affinity to S2R (unknown origin).
The subject of data set [3] is Mus musculus. Briefly: Anti-allodynic activity against capsaicin-induced wild type CD1 mouse allodynia model assessed as reversal of capsaicin induced hypersensitivity by measuring latency value at 40 mg/kg, sc preincubated for 5 with […] followed by compound addition for 30 mins prior to capsaicin stimulation. The format is functional, organism-based. The method, boiled down:
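Female CD1 mice, 25–30 g, acclimated at least 1 week. Mechanical allodynia induced by intraplantar capsaicin; read-out is response latency to mechanical stimulation of the paw. Compound given s.c.; the S1R agonist PRE-084 (32 mg/kg, s.c.) was co-administered to test reversal. Values are mean ± SEM from 6–9 animals per group.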

Data set [4] concerns Mus musculus. The data set is described as follows: Anti-allodynic activity against capsaicin-induced d sc dosed wild type CD1 mouse allodynia model assessed as reversal of capsaicin induced hypersensitivity by measuring latency value preincubated for 30 mins followed by capsaicin addition (reference value: 13.51 +/- 1.93 sec). The note with it: dose 10-40 mg/kg. The format is functional.

Data set [5] deals with Sigma non-opioid intracellular receptor 1 (Rattus norvegicus) (UniProt Q9R0C9). Briefly: Selectivity ratio of Ki for binding affinity to rat liver homogenate S1R incubated for 2 hrs in absence of phenytoin to Ki for binding affinity to rat liver homogenate S1R incubated for 2 hrs in presence of phenytoin. The format is tissue-based.
Data set [6] has as its target Delta-type opioid receptor (Homo sapiens) (UniProt P41143). The data set is described as follows: Inhibition of DOR (unknown origin) at 1 uM relative to control.
The subject of data set [7] is Mus musculus. The data set is described as follows: Anti-allodynic activity against capsaicin-induced wild type CD1 mouse allodynia model assessed as reversal of capsaicin induced hypersensitivity by measuring latency value at 1.25 mg/kg, sc preincubated for 5 with […] followed by compound addition for 30 mins prior to capsaicin stimulation. The format is functional, organism-based.

Data set [8] has as its target Kappa-type opioid receptor (Homo sapiens) (UniProt P41145). Briefly: Inhibition of KOR (unknown origin) at 1 uM relative to control. Put shortly: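 Nonspecific binding defined with 10 µM naloxone. Filtration through PEI-presoaked filters, then scintillation counting.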
Data set [9] relates to Mus musculus. The data set is described as follows: Anti-allodynic activity against capsaicin-induced wild type CD1 mouse allodynia model assessed as reversal of capsaicin induced hypersensitivity by measuring latency value at 0.6 to 1.25 mg/kg, sc preincubated for 30 mins followed by capsaicin addition (reference value: 13.51 +/- 1.93 sec). The format is functional, organism-based. The note with it: dose 0.6-1.25 mg/kg.

A short description of data set [10]: Cytotoxicity against HCE cells at 50 to 100 uM […] by LDH assay. The format is toxicity, cell-based. The note with it: human, 1.25 h, dose 50-100 µM.
Data set [11] concerns the target Mu-type opioid receptor (Homo sapiens) (UniProt P35372). The data set is described as follows: Inhibition of MOR (unknown origin) at 1 uM relative to control.
For data set [12], the target named is Cannabinoid receptor 1 (Homo sapiens) (UniProt P21554). Briefly: Inhibition of CB1 (unknown origin) at 1 uM relative to control. Put shortly: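 Membranes from rat Chem-1 cells expressing human recombinant CB1, 5 µg per sample, in modified HEPES pH 7.4. […] Nonspecific binding with 10 µM CP 55,940. Compound tested at 1 µM; filtration and counting of specifically bound radioligand.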

Data set [13] is described as follows: Toxicity in wild type CD1 mouse assessed as effect on motor coordination at 1.25 mg/kg, sc measured upto 240 mins by rotarod test. The note with it: in vivo, time < 240 hrs. The format is organism-based. The method, boiled down:
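Female CD1 mice on rotarod; latency to fall recorded immediately before and at several times over 4 h after s.c. dosing. Vehicle was 5% DMSO in saline; pregabalin 60 mg/kg s.c. served as the motor-deficit control. Mean ± SEM from 6–7 animals, analysed by 2-way repeated-measures ANOVA with Student–Newman–Keuls test.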
(In general: The rotarod test checks motor coordination on a turning rod.)

Data set [14] deals with Cannabinoid receptor 2 (Homo sapiens) (UniProt P34972). Briefly: Inhibition of CB2 (unknown origin) at 1 uM relative to control. Put shortly: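 Membranes from CHO-K1 cells expressing human CB2, 30 µg per sample, in modified HEPES pH 7.0. […] Nonspecific binding with 10 µM R(+)-WIN-55,212-2. Compound tested at 1 µM; bound radioligand counted after filtration.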
Data set [15] in a line: Cytotoxicity against HCE cells assessed as reduction in cell viability at 100 uM […] by MTT assay. The format is toxicity, cell-based. The note with it: human. (Formazan colour is commonly taken as a measure of viable cells.)
The nature of data set [16]: Cytotoxicity against HCE cells assessed as reduction in cell viability at above 20 uM incubated for 1 hr by MTT assay. The format is toxicity, cell-based. As to conditions: human. The method, boiled down: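 HCE cells in MEM with 10% FBS, grown to 80–90% confluence. Exposed to compounds in free medium for 20 h. MTT (5 mg/mL in PBS, 1:5 of medium volume) then added for 1 h; formazan dissolved in DMSO and read at 540 nm. Viability expressed as % of untreated cells; three independent experiments.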

Data set [17] has as its system Mus musculus. The data set is described as follows: Anti-allodynic activity against capsaicin-induced wild type CD1 mouse allodynia model assessed as reversal of capsaicin induced hypersensitivity by measuring latency value at 20 mg/kg, sc preincubated for 5 with […] followed by compound addition for 30 mins prior to capsaicin stimulation. The format is functional, organism-based.

The target of data set [18] is Sigma non-opioid intracellular receptor 1 (Rattus norvegicus, UniProt Q9R0C9). Briefly: Displacement of [3H]-(+)-pentazocine from rat liver homogenate S1R incubated for 120 mins by liquid scintillation counting method. The format is tissue-based. In general terms: Loss of bound radioactivity is the signal in a displacement assay; it reports binding, not function.
A short description of data set [19]: Toxicity in wild type CD1 mouse assessed as effect on motor coordination at 60 mg/kg, sc measured upto 240 mins by rotarod test. The format is organism-based. As to conditions: in vivo, 4 h. The method, boiled down:
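Female CD1 mice, 25–30 g. Latency to fall from the rotarod was recorded immediately before and several times after s.c. dosing, over 4 h; vehicle was DMSO 5% in saline. Mean ± SEM from 6–7 animals; 2-way repeated measures ANOVA followed by Student–Newman–Keuls test against time 0.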

The subject of data set [20] is Mus musculus. The data set is described as follows: Anti-allodynic activity against capsaicin-induced wild type CD1 mouse allodynia model assessed as reversal of capsaicin induced hypersensitivity by measuring latency value at 10 mg/kg, sc preincubated for 5 with […] followed by compound addition for 30 mins prior to capsaicin stimulation. The format is functional, organism-based.

Data set [21] concerns Mus musculus. The data set is described as follows: Anti-allodynic activity against capsaicin-induced wild type CD1 mouse allodynia model assessed as reversal of capsaicin induced hypersensitivity by measuring latency value at 5 mg/kg, sc preincubated for 30 mins followed by capsaicin addition (reference value: 13.51 +/- 1.93 sec). The format is functional, organism-based.

Sequence of Sigma intracellular receptor 2 (Q5BJF2 whole entry): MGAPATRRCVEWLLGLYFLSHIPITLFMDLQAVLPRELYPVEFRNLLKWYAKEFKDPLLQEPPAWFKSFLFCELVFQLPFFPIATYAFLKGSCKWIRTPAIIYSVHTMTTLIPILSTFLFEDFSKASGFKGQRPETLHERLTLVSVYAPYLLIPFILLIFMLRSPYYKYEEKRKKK
Sequence of Sigma non-opioid intracellular receptor 1 (Homo sapiens, UniProt Q99720) (Q99720 whole entry): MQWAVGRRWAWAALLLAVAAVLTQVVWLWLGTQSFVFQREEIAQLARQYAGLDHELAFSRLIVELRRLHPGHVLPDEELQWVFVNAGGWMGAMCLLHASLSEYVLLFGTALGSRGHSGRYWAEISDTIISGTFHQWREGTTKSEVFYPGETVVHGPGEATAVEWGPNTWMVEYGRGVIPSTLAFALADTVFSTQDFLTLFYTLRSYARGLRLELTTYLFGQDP
Sequence of Sigma non-opioid intracellular receptor 1 (Rattus norvegicus) (Q9R0C9 whole entry): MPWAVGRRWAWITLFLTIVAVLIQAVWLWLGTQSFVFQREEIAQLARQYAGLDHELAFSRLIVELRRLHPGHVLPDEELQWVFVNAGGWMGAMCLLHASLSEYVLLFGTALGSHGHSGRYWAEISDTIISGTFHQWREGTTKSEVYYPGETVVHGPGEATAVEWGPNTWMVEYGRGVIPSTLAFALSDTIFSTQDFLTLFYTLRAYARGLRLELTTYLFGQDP
Sequence of Sigma non-opioid intracellular receptor 1 (Rattus norvegicus, UniProt Q9R0C9) (Q9R0C9 whole entry): as above
Sequence of Delta-type opioid receptor (Homo sapiens) (P41143 whole entry): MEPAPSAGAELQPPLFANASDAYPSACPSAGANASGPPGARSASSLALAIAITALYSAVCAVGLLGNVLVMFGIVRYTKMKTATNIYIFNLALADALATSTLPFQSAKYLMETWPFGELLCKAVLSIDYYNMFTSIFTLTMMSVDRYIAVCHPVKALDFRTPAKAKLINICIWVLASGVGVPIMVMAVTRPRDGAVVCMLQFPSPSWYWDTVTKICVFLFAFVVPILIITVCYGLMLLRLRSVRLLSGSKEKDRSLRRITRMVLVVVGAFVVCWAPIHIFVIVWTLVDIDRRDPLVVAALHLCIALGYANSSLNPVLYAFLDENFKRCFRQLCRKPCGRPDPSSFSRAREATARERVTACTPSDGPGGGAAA
Sequence of Kappa-type opioid receptor (Homo sapiens) (P41145 whole entry): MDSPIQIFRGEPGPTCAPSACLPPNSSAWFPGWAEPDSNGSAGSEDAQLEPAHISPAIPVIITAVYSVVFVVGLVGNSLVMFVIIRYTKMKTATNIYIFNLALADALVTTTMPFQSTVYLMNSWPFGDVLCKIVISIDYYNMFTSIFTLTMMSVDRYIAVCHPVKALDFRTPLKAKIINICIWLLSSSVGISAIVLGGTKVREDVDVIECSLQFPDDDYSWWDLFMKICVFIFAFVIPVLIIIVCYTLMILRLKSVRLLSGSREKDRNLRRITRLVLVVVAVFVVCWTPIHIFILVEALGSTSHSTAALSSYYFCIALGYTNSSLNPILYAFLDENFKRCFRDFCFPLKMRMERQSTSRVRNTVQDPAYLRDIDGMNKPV
Sequence of Mu-type opioid receptor (Homo sapiens) (P35372 whole entry): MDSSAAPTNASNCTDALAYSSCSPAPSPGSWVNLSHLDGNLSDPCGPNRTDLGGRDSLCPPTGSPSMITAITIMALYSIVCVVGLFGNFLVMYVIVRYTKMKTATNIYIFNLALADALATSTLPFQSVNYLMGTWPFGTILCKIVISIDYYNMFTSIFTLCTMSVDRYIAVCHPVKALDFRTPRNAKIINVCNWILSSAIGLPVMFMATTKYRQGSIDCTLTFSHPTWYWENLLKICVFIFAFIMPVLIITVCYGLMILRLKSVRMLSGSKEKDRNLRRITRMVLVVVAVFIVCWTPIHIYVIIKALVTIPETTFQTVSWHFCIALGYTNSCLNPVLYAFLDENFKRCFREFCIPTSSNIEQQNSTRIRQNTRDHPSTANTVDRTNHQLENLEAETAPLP
Sequence of Cannabinoid receptor 2 (Homo sapiens) (P34972 whole entry): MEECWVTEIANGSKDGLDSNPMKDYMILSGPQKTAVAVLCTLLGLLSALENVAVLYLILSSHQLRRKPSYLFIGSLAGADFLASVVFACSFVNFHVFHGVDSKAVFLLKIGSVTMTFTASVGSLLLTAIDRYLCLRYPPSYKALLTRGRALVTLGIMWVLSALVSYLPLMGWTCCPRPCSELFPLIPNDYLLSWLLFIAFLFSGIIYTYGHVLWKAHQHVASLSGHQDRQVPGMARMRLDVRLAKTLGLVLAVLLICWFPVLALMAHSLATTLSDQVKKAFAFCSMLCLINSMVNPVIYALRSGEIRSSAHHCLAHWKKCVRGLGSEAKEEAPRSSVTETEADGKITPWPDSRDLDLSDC
Sequence of Cannabinoid receptor 1 (Homo sapiens) (P21554 whole entry): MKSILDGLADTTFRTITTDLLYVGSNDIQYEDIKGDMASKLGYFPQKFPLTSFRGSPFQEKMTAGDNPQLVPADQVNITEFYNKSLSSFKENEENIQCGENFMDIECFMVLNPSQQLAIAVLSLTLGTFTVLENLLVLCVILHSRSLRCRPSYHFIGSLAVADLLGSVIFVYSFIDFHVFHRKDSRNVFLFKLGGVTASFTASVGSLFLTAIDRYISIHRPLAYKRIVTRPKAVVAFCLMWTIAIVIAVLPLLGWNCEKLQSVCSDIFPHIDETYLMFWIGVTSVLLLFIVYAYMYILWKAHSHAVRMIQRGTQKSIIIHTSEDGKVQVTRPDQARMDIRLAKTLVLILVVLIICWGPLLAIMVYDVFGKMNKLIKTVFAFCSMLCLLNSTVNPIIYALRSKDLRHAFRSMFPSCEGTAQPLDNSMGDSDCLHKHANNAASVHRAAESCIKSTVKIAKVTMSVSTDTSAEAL

With `COC1Cc2ccccc2C2(CCC(N(C)CC3CCCCC3)CC2)O1` (stereo not given), the inhibition constant (Ki) in [1] turned out to be 1.9 nM; in data set [2], 12 nM.

For `O=C(Cc1ccc(Cl)c(Cl)c1)N1CCC2(CCN(CCc3ccccc3)C2)C1` (stereo not given), in the data set on Mus musculus [3], the outcome was inactive. Besides, the Activity entry is “Dose-Dependent Effect” with Mus musculus [4] and 100% in the data set with Mus musculus [4] (0.5 h, at 10 to 40 mg/kg).

With `C=CCN1CC[C@@]2(C)C[C@@H]1Cc1ccc(O)cc12`, in data set [5], the Ratio Ki turned out to be 5.8.

For `N#Cc1ccc(N2CCC3(CCN(CCc4ccccc4)C3)C2)cc1` (stereo not given), the inhibition in data set [6], in data set [8], in data set [11], in data set [12] and in data set [14] was less than 50% each time. Moreover, the result in the data set on Mus musculus [7] was inactive. Besides, the result in the data set on Mus musculus [9] was Active. The Activity entry in data set [10] is “Toxic”; in [13] it was “Non-Toxic”; in the data set on Mus musculus [4] it was “Dose-Dependent Effect”; in the data set with Mus musculus [4] (0.5 h, at 10 to 40 mg/kg), 100%.

For the compound `c1ccc(CN2CCC3(CC2)OCC(c2ccccc2)CO3)cc1`, the Ki came to 0.013 nM in data set [1] and 813 nM in data set [2].

Turning to `c1ccc(CCN2CCC3(CCN(c4ccccc4)C3)C2)cc1` (stereo not given), the Activity entry was “Toxic” in data set [15], “Toxic” in data set [10], “Toxic” in data set [16] and “Dose-Dependent Effect” in the data set on Mus musculus [4]. The result in the data set with Mus musculus [17] was inactive.

On to `Cl.O=C(OCCN1CCOCC1)C1(c2ccccc2)CCCCC1`, for which, in [16], the Activity result was “Toxic”.

In data set [18], `c1ccc2c(c1)Nc1ccccc1S2` [PHENOTHIAZINE] registered an inhibition constant Ki of 4.3 nM.

In the case of `CN1CCN(CCc2ccc(Cl)c(Cl)c2)CC1`, the result in the data set with Mus musculus [3] was inactive.

Consider `c1ccc(CN2CCC3(CCc4ccccc4S3)CC2)cc1`, for which the Ki in [1] is 9.2 nM; in data set [2], 6.4 nM.

On to `CC(C)C[C@H](CN)CC(=O)O` [PREGABALIN], for which the Activity result in data set [19] is reported as “Toxic”.

`O=[N+]([O-])c1ccc(N2CCC3(CCN(CCc4ccccc4)C3)C2)cc1` (stereo not given): the outcome with Mus musculus [20] was inactive. Besides, the Activity in data set [15] is 50%; with Mus musculus [4], “Dose-Dependent Effect”; in the data set with Mus musculus [4] (0.5 h, at 10 to 40 mg/kg), 100%. Also, in the data set with Mus musculus [21], the result was Active.

In the case of `c1ccc(CCN2CCC3(CCN(CCc4ccccc4)C3)C2)cc1`, the Activity result in [15] is “Toxic”; in data set [10] it was “Toxic”; in data set [16], “Toxic”; with Mus musculus [4] it was “Dose-Dependent Effect”. In the data set with Mus musculus [17], the outcome was inactive.
